From ChEMBL document CHEMBL2396601, “Synthesis and antiprotozoal activity of dicationic m-terphenyl and 1,3-dipyridylbenzene derivatives” (J Med Chem, 2013) come the findings set out here.

Data set [1] concerns Trypanosoma brucei rhodesiense. Kind of data set: Antiprotozoal activity against Trypanosoma brucei rhodesiense STIB900 after 72 hrs by Alamar Blue assay. In kind it is functional, organism-based. The conditions noted are these: Trypanosoma brucei, STIB900, 72 h. The essentials: (§1)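 Uses T. b. rhodesiense STIB900, T. cruzi Tulahuen C2C4 LacZ intracellular amastigotes, or L6 rat myoblasts depending on line.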

A short description of data set [2]: Selectivity index, ratio of IC50 for rat L6 cells to IC50 for Trypanosoma brucei rhodesiense STIB900. In kind it is toxicity, cell-based. Particulars: for selectivity ratio: L6 cells, read-out: Ratio IC50. The essentials: (§2)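 Selectivity index is IC50 against L6 rat myoblast cells divided by IC50 against the named parasite.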
Data set [3] concerns Plasmodium falciparum. Kind of data set: Antiprotozoal activity against chloroquine-resistant Plasmodium falciparum K1 after 48 hrs by [3H]-hypoxanthine incorporation assay. The conditions noted are these: Plasmodium falciparum, K1. In kind it is functional, organism-based.
Data set [4] has as its system L6. The data set is described as follows: Cytotoxicity against rat L6 cells after 72 hrs by Alamar Blue assay. Format: cell-based. Particulars: L6, 72 h. A digest of the protocol:
as §1

Data set [5] has as its system Trypanosoma cruzi. Kind of data set: Antiprotozoal activity against intracellular amastigote form of Trypanosoma cruzi Tulahuen C2C4 expressing LacZ infected in rat L6 cells after 48 hrs. Particulars: Tulahuen C2C4, L6, 48 h. Format: functional, organism-based. The essentials:
as §1

A short description of data set [6]: Selectivity index, ratio of IC50 for rat L6 cells to IC50 for Trypanosoma cruzi Tulahuen C2C4. Particulars: read-out: Ratio IC50. In kind it is toxicity, cell-based. The essentials: as §2
Data set [7] is described as follows: Selectivity index, ratio of IC50 for rat L6 cells to IC50 for Plasmodium falciparum K1. In kind it is toxicity, cell-based. The conditions noted are these: for selectivity ratio: L6 cells, read-out: Ratio IC50. The essentials:
as §2

The subject of data set [8] is Trypanosoma brucei rhodesiense. The data set is described as follows: Antiprotozoal activity against Trypanosoma brucei rhodesiense STIB900 infected in NMRI mouse assessed as host mean survival days at 5 mg/kg, ip qd for 4 days. In kind it is functional. Particulars: route intraperitoneal. A digest of the protocol: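 Acute-stage HAT mouse model infected with STIB900. Cure means survival to 60 days after infection with no parasitemia relapse. Mean survival days are counted from infection and use every mouse: relapsed mice, plus cured mice entered as >60 days.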

Data set [9] concerns Trypanosoma brucei rhodesiense. Kind of data set: Antiprotozoal activity against Trypanosoma brucei rhodesiense STIB900 infected in NMRI mouse assessed as reduction of parasitemia relapse at 5 mg/kg, ip qd for 4 days. In kind it is functional, organism-based. Also on record: dose 5 mg/kg. A digest of the protocol:
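Mouse model of acute (early) stage HAT with T. b. rhodesiense STIB900, groups of 4 mice. Amidines dosed intraperitoneally, 4 daily doses of 5 mg/kg or single doses; prodrugs dosed orally, 4 daily doses of 25 mg/kg. Cure means survival to 60 days after infection with no parasitemia relapse. Mean survival days counts all mice, with cured mice scored as >60 days.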

Molecules are shown by their SMILES. The source made the active and inactive calls. The rule behind the calls is not given here.

Turning to `CC1(C)CN=C(c2cccc(-c3cccc(-c4cccc(C5=NCC(C)(C)CN5)c4)c3)c2)NC1`, the IC50 in data set [1] stood at 0.809 µM; in data set [3], 0.006 µM; in [4] it was 56.6 µM; in data set [5] it was 45.4 µM. The selectivity ratio in data set [2] is 70; in data set [6] it was 1; in [7], 9500.

`Cl.Cl.N=C(N)c1ccc(-c2cc(N)cc(-c3ccc(C(=N)N)cc3)c2)cc1`: the IC50 in data set [1] is 0.004 µM; in data set [3], 0.136 µM; in data set [4], over 150 µM; in data set [5], 149 µM. Moreover, the selectivity ratio was over 39800 in data set [2], over 1 in [6] and over 1100 in [7]. The MSD in [8] was over 35 days. Further, the outcome in data set [9] was inactive.

Consider `Cl.Cl.c1cc(-c2ccc(C3=NCCN3)cc2)cc(-c2ccc(C3=NCCN3)cc2)c1`, for which the IC50 in data set [1] stood at 0.068 µM; in data set [3], 0.073 µM; in [4] it was 2.55 µM; in data set [5], 18.9 µM. Moreover, the results for the selectivity ratio in data set [2], in data set [6] and in data set [7] were 37, under 1 and 35, respectively. Besides, the MSD in data set [8] came to 9.25 days. For the same compound, the result in [9] was inactive.

As for `COc1cc(-c2cccc(C(=N)N)c2)cc(-c2cccc(C(=N)N)c2)c1.Cl.Cl`, the IC50 in data set [1] was 0.029 µM; in [3], 0.028 µM; in data set [4], 137 µM; in [5], 55.9 µM. The selectivity ratio in data set [2] turned out to be 4700; in [6], 2; in data set [7], 4960. Further, the MSD in data set [8] worked out at 10 days. For the same compound, the outcome in data set [9] was inactive.

In the case of `CC1(C)CN=C(c2ccc(-c3cccc(-c4ccc(C5=NCC(C)(C)CN5)cc4)c3)cc2)NC1`, the IC50 in data set [1] was found to be 0.14 µM; in data set [3], 0.002 µM; in data set [4] it was 122 µM; in data set [5], 151 µM. The selectivity ratio was 871 in [2], under 1 in data set [6] and 49300 in data set [7].

In the case of `Nc1nc(N)nc(Nc2ccc([As]3SCC(CO)S3)cc2)n1` (centres undefined) [MELARSOPROL], the MSD in data set [8] was over 60 days. Further, the result in data set [9] was Active.

As for `Cl.Cl.N=C(N)c1ccc(-c2cc(O)cc(-c3ccc(C(=N)N)cc3)c2)cc1`, the IC50 was 0.004 µM in data set [1], 0.038 µM in [3], over 150 µM in data set [4] and over 150 µM in data set [5]. The selectivity ratio in data set [2] is over 37500; in data set [6], under 1; in data set [7] it was over 3950. Moreover, the MSD in data set [8] is over 41.25 days.

Regarding `c1cc(C2=NCCN2)cc(-c2cccc(-c3cccc(C4=NCCN4)c3)c2)c1`, the IC50 turned out to be 1.6 µM in [1], 0.619 µM in data set [3], 31.7 µM in data set [4] and 20.4 µM in [5]. Further, the figures for the selectivity ratio in [2], in data set [6] and in [7] were 20, 2 and 51, respectively.

As to `Cl.Cl.N=C(N)c1ccc(-c2cccc(-c3cccc(C(=N)N)c3)c2)cc1`, the IC50 in data set [1] is 0.052 µM; in data set [3] it was 0.015 µM; in data set [4] it was 28.5 µM; in [5] it was 27.1 µM. Moreover, the selectivity ratio came out at 544 in data set [2], 1 in data set [6] and 1950 in data set [7]. The MSD in [8] was 34.75 days. For the same compound, the outcome in data set [9] was inactive.

`N=C(N)c1cncc(-c2cccc(-c3cncc(C(=N)N)c3)c2)c1`: the IC50 in data set [1] is 0.527 µM; in data set [3] it was 0.058 µM; in data set [4] it was over 150 µM; in [5] it was over 150 µM. For the same compound, the selectivity ratio in [2] is over 285; in data set [7] it was over 2580.

`CCN(CC)CCCC(C)Nc1ccnc2cc(Cl)ccc12` (centres undefined) [CHLOROQUINE]: the IC50 in data set [4] amounted to 76.5 µM.

Turning to `C[C@@H]1CC[C@H]2[C@@H](C)C(=O)O[C@@H]3O[C@@]4(C)CC[C@@H]1[C@]32OO4` [ARTEMISININ], the IC50 in data set [3] is 0.004 µM; in [4], 150 µM. Also, the selectivity ratio in data set [7] is 34900.

In the case of `CC(C)NC(=N)c1cccc(-c2cccc(-c3cccc(C(=N)NC(C)C)c3)c2)c1`, the IC50 is 0.617 µM in data set [1], 0.031 µM in data set [3], over 150 µM in data set [4] and 141 µM in [5]. Moreover, the figures for the selectivity ratio in data set [2], in [6] and in data set [7] were over 243, over 1 and over 4190, respectively.

Consider `CC1(C)CN=C(c2ccc(-c3cc(-c4ccc(C5=NCC(C)(C)CN5)cc4)cc([N+](=O)[O-])c3)cc2)NC1`, for which the IC50 was 0.692 µM in data set [1], 0.003 µM in [3], over 150 µM in data set [4] and over 150 µM in [5]. Further, the selectivity ratio is over 217 in data set [2] and over 46800 in data set [7].

As for `Cl.Cl.N=C(N)c1cccc(-c2cccc(-c3cccc(C(=N)N)c3)c2)c1`, the IC50 in data set [1] came out at 0.055 µM; in data set [3], 0.038 µM; in [4], 125 µM; in [5], 35 µM. For the same compound, the selectivity ratio in data set [2] turned out to be 2270; in data set [6] it was 4; in [7], 3320. Besides, the MSD in data set [8] came out at 18.5 days. In data set [9], the result was inactive.

In the case of `CC(=O)O.N=C(N)c1ccc(-c2cccc(-c3ccc(C(=N)N)cn3)c2)nc1`, the IC50 in data set [1] is 0.022 µM; in [3] it was 0.045 µM; in data set [4], over 150 µM; in data set [5], over 150 µM. Besides, the results for the “Ratio IC50” value in data set [2] (l6) and in data set [7] (l6) were over 6856 and over 3339, respectively. Besides, in data set [8], the MSD is over 60 days.

As for `N=C(N)c1ccc(-c2cc(Cl)cc(-c3cccc(C(=N)N)c3)c2)cc1`, the IC50 is 0.097 µM in data set [1], 0.01 µM in data set [3], 12.7 µM in data set [4] and 46.6 µM in data set [5]. For the same compound, the selectivity ratio in [2] is 130; in [6], under 1; in [7], 1250.

Regarding `N=C(N)c1ccc(-c2ccc(-c3ccc(C(=N)N)cc3)o2)cc1` [FURAMIDINE], the results for the IC50 in [1], in data set [3] and in [5] were 0.003 µM, 0.014 µM and 23.3 µM, respectively. For the same compound, the MSD in data set [8] is over 46 days.

As to `N=C(N)c1ccc(OCCCCCOc2ccc(C(=N)N)cc2)cc1` [PENTAMIDINE], in data set [8], the MSD was over 38 days.

Take `COc1cc(-c2ccc(C(=N)N)cc2)cc(-c2ccc(C(=N)N)cc2)c1.Cl.Cl`: the IC50 turned out to be 0.005 µM in data set [1], 0.048 µM in [3], 33 µM in data set [4] and 59.1 µM in data set [5]. The selectivity ratio in [2] is 7270; in [6], under 1; in [7] it was 693. Besides, the MSD in [8] was over 38 days.

Consider `N=C(N)c1ccnc(-c2cccc(-c3cc(C(=N)N)ccn3)c2)c1`, for which the IC50 was 1.17 µM in data set [1], 0.077 µM in data set [3], over 150 µM in data set [4] and over 150 µM in [5]. In addition, the selectivity ratio in data set [2] is over 128; in [7] it was over 1940.

As for `Cl.Cl.N=C(N)c1ccc(-c2cc(-c3ccc(C(=N)N)cc3)cc([N+](=O)[O-])c2)cc1`, the IC50 in data set [1] is 0.02 µM; in data set [3], 0.018 µM; in data set [4] it was over 150 µM; in data set [5] it was 57.2 µM. The selectivity ratio in data set [2] is over 7480; in [6] it was over 2; in [7], over 8380. Besides, the MSD in data set [8] turned out to be 20 days. Moreover, the outcome in [9] was inactive.

For the compound `N=C(N)c1cccc(-c2cc(Cl)cc(-c3cccc(C(=N)N)c3)c2)c1`, the IC50 turned out to be 0.044 µM in [1], 0.033 µM in data set [3], 30.9 µM in data set [4] and 50.2 µM in data set [5]. Besides, the selectivity ratio in data set [2] was 709; in [6], under 1; in [7], 944.

For the compound `Cl.Cl.Cl.N=C(N)c1ccc(-c2cc(Cl)cc(-c3ccc(C(=N)N)cc3)c2)cc1`, the IC50 in [1] came to 0.031 µM; in [3], 0.039 µM; in data set [4], 21.9 µM; in data set [5] it was 65.5 µM. The selectivity ratio was 700 in [2], under 1 in data set [6] and 561 in data set [7]. Moreover, the MSD in [8] came to 15.25 days. The result in [9] was inactive.

Take `O=C(Cn1ccnc1[N+](=O)[O-])NCc1ccccc1` [BENZNIDAZOLE]: the IC50 is over 150 µM in data set [4] and 1.3 µM in data set [5]. Moreover, the selectivity ratio in data set [6] came to 115.

Consider `CC(C)NC(=N)c1ccc(-c2cccc(-c3ccc(C(=N)NC(C)C)cc3)c2)cc1.Cl.Cl`, for which the IC50 was 0.047 µM in data set [1], 0.016 µM in [3], 102 µM in data set [4] and over 150 µM in data set [5]. The selectivity ratio in data set [2] was 2160; in data set [6] it was under 1; in data set [7], 6580. Also, the MSD in data set [8] turned out to be 13.5 days. In addition, the result in data set [9] was inactive.
